Values after ≈ are worked out from the molar mass of the structure shown.
How the values were obtained:
Staphylococcus aureus [1] = experiment: Antimicrobial activity against Panton-valentine leukocidin positive community acquired methicillin-resistant Staphylococcus aureus N4090440 obtained from wound infection of patient infected in human THP-1 cells assessed as decrease in bacterial count from original inoculum at high compound concentration after 24 hrs at pH 5.5; format: functional
Outline: (§1)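 Bacteria phagocytosed by unactivated human THP-1 macrophages, then incubated 24 h with extracellular antibiotic at about 0.01× to 100× the pH 5.5 broth MIC. CFU per mg cell protein counted against the original inoculum, n = 3. A Hill-equation fit (slope factor 1) gave Emin and Emax, extrapolated to infinitely low and high concentration, and EC50. Static concentration was graphically interpolated.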

Staphylococcus aureus [2] = experiment: Bacteriostatic activity against animal acquired methicillin-resistant Staphylococcus aureus N7112046 infected in human THP-1 cells assessed as decrease in bacterial growth after 24 hrs at pH 5.5; format: functional
Outline: (§2)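 Human THP-1 macrophages infected with each S. aureus strain. Cloxacillin added extracellularly at about 0.01× to 100× the broth MIC measured at pH 5.5, with gentamicin 0.5 mg/liter to stop extracellular growth. Incubated 24 h. CFU counted per mg cell protein as change from the post-phagocytosis inoculum, n = 3. Emin, Emax and EC50 from a Hill fit; static concentration by graphical interpolation.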

Staphylococcus aureus [3] = experiment: Antimicrobial activity against constitutive beta-lactamase negative methicillin-resistant Staphylococcus aureus COL NRS100 infected in human THP-1 cells assessed as decrease in bacterial count from original inoculum at high compound concentration after 24 hrs at pH 5.5; format: functional; outline: as §1
Staphylococcus aureus [4] = experiment: Bacteriostatic activity against hospital acquired methicillin-resistant Staphylococcus aureus N4120210 infected in human THP-1 cells assessed as decrease in bacterial growth after 24 hrs at pH 5.5; format: functional; outline: as §2
Staphylococcus aureus [5] = experiment: Antimicrobial activity against intracellular hospital acquired methicillin-resistant Staphylococcus aureus ATCC 33591 infected in human Calu3 cells assessed as decrease in bacterial growth after 24 hrs at pH 7.4; format: functional, organism-based; conditions: ATCC 33591, Calu-3, 24 h
Outline: (§3)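 Primary human skin keratinocytes or Calu-3 bronchial epithelial cells, given an inoculum of 5 × 10⁷ to 1 × 10⁸ bacteria/ml and 2 h for internalization. Post-phagocytosis load 1.5 × 10⁶ to 3.0 × 10⁶ CFU per mg cell protein. Cloxacillin dose range in mg/liter for 24 h, n = 3. Hill-derived Emin, Emax and EC50; static concentration interpolated.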

Staphylococcus aureus [6] = experiment: Antimicrobial activity against beta-lactamase negative methicillin-susceptible Staphylococcus aureus ATCC 25923 by broth microdilution method at pH 5.5; format: functional
Staphylococcus aureus [7] = experiment: Antimicrobial activity against animal acquired methicillin-resistant Staphylococcus aureus N7112046 by broth microdilution method at pH 7.4; format: functional
Staphylococcus aureus [8] = experiment: (§4) Antimicrobial activity against hospital acquired methicillin-resistant and vancomycin-intermediate Staphylococcus aureus NRS18 obtained from wound, skin and soft tissue infection of patient infected in human THP-1 cells assessed as decrease in bacterial count from original inoculum at high compound concentration after 24 hrs at pH 5.5; format: functional; outline: as §1
Staphylococcus aureus [9] = experiment: Antimicrobial activity against hospital acquired methicillin-resistant Staphylococcus aureus ATCC 33591 by broth microdilution method at pH 5.5; format: functional
Staphylococcus aureus [10] = experiment: Bacteriostatic activity against intracellular hospital acquired methicillin-resistant Staphylococcus aureus ATCC 33591 infected in activated human THP-1 cells assessed as decrease in bacterial growth after 24 hrs at pH 7.4; format: functional
Outline: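 THP-1 cells activated by 24-h culture with phorbol myristate acetate 2 mg/liter, then infected like unactivated THP-1. Cloxacillin dose range in mg/liter for 24 h. CFU per mg cell protein relative to the original inoculum, n = 3. Emin and Emax extrapolated from a Hill fit (slope 1), with EC50 as total drug; static concentration by graphical interpolation.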

[11] = Chemical stability of the compound assessed as compound remaining after 24 hrs PBS buffer by HPLC analysis at pH 5.5; format: physicochemical; conditions: read-out: Activity
Outline: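 Drug at 50 mg/liter initial concentration incubated 24 h at 37°C in buffered medium at pH 7.4 or 5.5. Remaining drug measured by HPLC signal disappearance; mobile phase 25 mM phosphate buffer pH 6.7 with acetonitrile (75:25).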

Staphylococcus aureus [12] = experiment: as §4, with “NRS126” for “NRS18”, “bloodstream” for “wound, skin and soft tissue”, “increase” for “decrease”, “low” for “high”; format: functional; outline: as §1
Staphylococcus aureus [13] = experiment: Antimicrobial activity against animal acquired methicillin-resistant Staphylococcus aureus N7112046 by broth microdilution method at pH 5.5; format: functional
Staphylococcus aureus [14] = experiment: Antimicrobial activity against intracellular beta-lactamase negative methicillin-susceptible Staphylococcus aureus ATCC 25923 infected in human Calu3 cells assessed as increase in bacterial count from original inoculum at low compound concentration after 24 hrs at pH 7.4; format: functional, Calu-3
Outline: (§5)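 Primary human skin keratinocytes or Calu-3 bronchial epithelial cells infected with MSSA ATCC 25923 at 5 × 10⁷ to 1 × 10⁸ bacteria/ml, 2 h internalization. Postphagocytosis inoculum 1.5 × 10⁶ to 3.0 × 10⁶ CFU/mg protein. Cloxacillin concentration range for 24 h; CFU/mg protein change vs. inoculum (n = 3). Hill fit gives Emin/Emax; static concentration by graphical interpolation.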

Staphylococcus aureus [15] = experiment: Bacteriostatic activity against hospital acquired methicillin-resistant Staphylococcus aureus N4120032 infected in human THP-1 cells assessed as decrease in bacterial growth after 24 hrs at pH 5.5; format: functional; outline: as §2
Staphylococcus aureus [16] = experiment: Bacteriostatic activity against intracellular hospital acquired methicillin-resistant Staphylococcus aureus ATCC 33591 infected in human Calu3 cells assessed as decrease in bacterial growth after 24 hrs at pH 7.4; format: functional, Calu-3; outline: as §3
Staphylococcus aureus [17] = experiment: Bacteriostatic activity against intracellular beta-lactamase negative methicillin-susceptible Staphylococcus aureus ATCC 25923 infected in human Calu3 cells assessed as decrease in bacterial growth after 24 hrs at pH 7.4; format: functional, Calu-3; outline: as §5
THP-1 = experiment: Ratio of intracellular to extracellular drug level in human THP1 cells at 250 mg/L after 24 hrs; format: ADME, cell-based; conditions: thp-1, 24 h
Outline: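 THP-1 cells incubated 24 h at 250 mg/liter extracellular drug. Cell lysates assayed microbiologically with MSSA ATCC 25923; content expressed per mg total protein. Cellular/extracellular ratio calculated assuming cell volume of 5 μl per mg protein.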

Staphylococcus aureus [18] = experiment: Antimicrobial activity against hospital acquired methicillin-resistant and vancomycin-intermediate Staphylococcus aureus NRS18 obtained from patient with wound, skin and soft tissue infection by broth microdilution method at pH 7.4; format: functional
Outline: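 Minimal inhibitory concentration by broth microdilution at pH 7.4, read in mg/liter. The MRSA genotype was confirmed by mecA PCR, and the SCCmec subgroup was assigned by multiplex PCR.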

Staphylococcus aureus [19] = experiment: Antimicrobial activity against hospital acquired methicillin-resistant Staphylococcus aureus ATCC 33591 infected in human THP-1 cells assessed as decrease in bacterial count from original inoculum at high compound concentration after 24 hrs at pH 7.4; format: functional
Staphylococcus aureus [20] = experiment: Antimicrobial activity against beta-lactamase negative methicillin-susceptible Staphylococcus aureus ATCC 25923 infected in human THP-1 cells assessed as increase in bacterial count from original inoculum at low compound concentration after 24 hrs at pH 7.4; format: functional
Staphylococcus aureus [21] = experiment: Antimicrobial activity against hospital acquired methicillin-resistant Staphylococcus aureus ATCC 33591 infected in human THP-1 cells assessed as increase in bacterial count from original inoculum at low compound concentration after 24 hrs at pH 5.5; format: functional; outline: as §1
Staphylococcus aureus [22] = experiment: Antimicrobial activity against Panton-valentine leukocidin positive community acquired methicillin-resistant Staphylococcus aureus N4090440 obtained from wound infection of patient infected in human THP-1 cells assessed as decrease in bacterial growth after 24 hrs at pH 5.5; format: functional, organism-based; conditions: N4090440, THP-1, 24 h; outline: as §1

## Cc1onc(-c2ccccc2Cl)c1C(=O)N[C@@H]1C(=O)N2[C@@H]1SC(C)(C)[C@@H]2C(=O)O [CLOXACILLIN]
Staphylococcus aureus [1]
  log10cfu: 0.45
Staphylococcus aureus [2]
  Activity: 17.8 ×MIC
Staphylococcus aureus [3]
  log10cfu: 0.78
Staphylococcus aureus [4]
  Activity: 35.5 ×MIC
Staphylococcus aureus [5]
  EC50: 0.39 µg/mL (≈ 0.895 µM)
Staphylococcus aureus [6]
  MIC: 0.06 µg/mL (≈ 0.138 µM)
Staphylococcus aureus [7]
  MIC: 512 µg/mL (≈ 1170 µM)
Staphylococcus aureus [8]
  log10cfu: 0.57
Staphylococcus aureus [9]
  MIC: 0.06 µg/mL (≈ 0.138 µM)
Staphylococcus aureus [10]
  Activity: 1 mg/L
[11]
  remaining at 24 h: 93.3%
Staphylococcus aureus [12]
  log10cfu: 2.76
Staphylococcus aureus [13]
  MIC: 0.125 µg/mL (≈ 0.287 µM)
Staphylococcus aureus [14]
  log10cfu: 3.19
Staphylococcus aureus [15]
  Activity: 33.1 ×MIC
Staphylococcus aureus [16]
  Activity: 1 mg/L
Staphylococcus aureus [17]
  Activity: 1.6 mg/L
THP-1
  Ratio: 0.28
Staphylococcus aureus [18]
  MIC: 8 µg/mL (≈ 18.4 µM)
Staphylococcus aureus [19]
  log10cfu: 0.55
Staphylococcus aureus [20]
  log10cfu: 1.79
Staphylococcus aureus [21]
  log10cfu: 2.27
Staphylococcus aureus [22]
  EC50: 3.14 ×MIC

From ChEMBL document CHEMBL1649111, “Restoration of susceptibility of intracellular methicillin-resistant Staphylococcus aureus to beta-lactams: comparison of strains, cells, and antibiotics” (Antimicrob Agents Chemother, 2008)
